{
  "source": "ChEMBL document CHEMBL1128440",
  "about": "(J Med Chem, 1995)",
  "key": {"Rattus norvegicus [1]": {"organism": "Rattus norvegicus", "assay": "Tissue biodistribution into estrogen-primed immature female rat uterus/blood at 1 hr blocked time interval", "type": "ADME, organism-based", "conditions": "in vivo", "summary_of_the_method": "(§1)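 Immature female Sprague-Dawley rats (25 days old, ≈50 g, five per time point) primed with estradiol, 5 μg sc daily for 2 days in 50% ethanol/sunflower seed oil, used 24 h after the last injection. The 18F-labeled ligand was given iv by tail vein in 10% ethanol/saline. Decapitated at 1 or 3 h; blood and organs weighed and gamma-counted. Reported as %ID/g ± SD, n = 5.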"}, "Rattus norvegicus [2]": {"organism": "Rattus norvegicus", "assay": "Tissue biodistribution into estrogen-primed immature female rat uterus/muscle at 1 hr low time interval", "type": "ADME, organism-based", "conditions": "in vivo", "summary_of_the_method": "as §1"}, "Rattus norvegicus [3]": {"organism": "Rattus norvegicus", "assay": "Tissue biodistribution into estrogen-primed immature female rat blood at 3 hr time interval", "type": "ADME, organism-based", "conditions": "in vivo", "summary_of_the_method": "as §1"}, "Rattus norvegicus [4]": {"organism": "Rattus norvegicus", "assay": "Tissue biodistribution into estrogen-primed immature female rat fat at 1 hr time interval", "type": "ADME, organism-based, Adipose tissue", "conditions": "in vivo", "summary_of_the_method": "as §1"}, "Rattus norvegicus [5]": {"organism": "Rattus norvegicus", "assay": "Tissue biodistribution into estrogen-primed immature female rat uterus/blood at 1 hr low time interval", "type": "ADME, organism-based", "conditions": "in vivo", "summary_of_the_method": "as §1"}, "Rattus norvegicus [6]": {"organism": "Rattus norvegicus", "assay": "Tissue biodistribution into estrogen-primed immature female rat kidney at 1 hr low time interval", "type": "ADME, organism-based", "conditions": "in vivo", "summary_of_the_method": "as §1"}, "Rattus norvegicus [7]": {"organism": "Rattus norvegicus", "assay": "Tissue biodistribution into estrogen-primed immature female rat blood at 1 hr low time interval", "type": "ADME, organism-based", "conditions": "in vivo", "summary_of_the_method": "as §1"}, "Rattus norvegicus [8]": {"organism": "Rattus norvegicus", "assay": "Tissue biodistribution into estrogen-primed immature female rat uterus/muscle at 3 hr time interval", "type": "ADME, organism-based", "conditions": "in vivo"}, "Rattus norvegicus [9]": {"organism": "Rattus norvegicus", "assay": "Tissue biodistribution into estrogen-primed immature female rat ovaries at 1 hr low time interval", "type": "ADME, organism-based, Female gonad", "conditions": "in vivo", "summary_of_the_method": "as §1"}, "Rattus norvegicus [10]": {"organism": "Rattus norvegicus", "assay": "Tissue biodistribution into estrogen-primed immature female rat muscle at 1 hr blocked time interval", "type": "ADME, organism-based", "conditions": "in vivo", "summary_of_the_method": "as §1"}, "Rattus norvegicus [11]": {"organism": "Rattus norvegicus", "assay": "Tissue biodistribution into estrogen-primed immature female rat blood at 1 hr blocked time interval", "type": "ADME, organism-based", "conditions": "in vivo", "summary_of_the_method": "as §1"}, "[12]": {"target": "T1, Progesterone receptor (Homo sapiens) (UniProt P06401)", "T1 sequence (whole entry)": "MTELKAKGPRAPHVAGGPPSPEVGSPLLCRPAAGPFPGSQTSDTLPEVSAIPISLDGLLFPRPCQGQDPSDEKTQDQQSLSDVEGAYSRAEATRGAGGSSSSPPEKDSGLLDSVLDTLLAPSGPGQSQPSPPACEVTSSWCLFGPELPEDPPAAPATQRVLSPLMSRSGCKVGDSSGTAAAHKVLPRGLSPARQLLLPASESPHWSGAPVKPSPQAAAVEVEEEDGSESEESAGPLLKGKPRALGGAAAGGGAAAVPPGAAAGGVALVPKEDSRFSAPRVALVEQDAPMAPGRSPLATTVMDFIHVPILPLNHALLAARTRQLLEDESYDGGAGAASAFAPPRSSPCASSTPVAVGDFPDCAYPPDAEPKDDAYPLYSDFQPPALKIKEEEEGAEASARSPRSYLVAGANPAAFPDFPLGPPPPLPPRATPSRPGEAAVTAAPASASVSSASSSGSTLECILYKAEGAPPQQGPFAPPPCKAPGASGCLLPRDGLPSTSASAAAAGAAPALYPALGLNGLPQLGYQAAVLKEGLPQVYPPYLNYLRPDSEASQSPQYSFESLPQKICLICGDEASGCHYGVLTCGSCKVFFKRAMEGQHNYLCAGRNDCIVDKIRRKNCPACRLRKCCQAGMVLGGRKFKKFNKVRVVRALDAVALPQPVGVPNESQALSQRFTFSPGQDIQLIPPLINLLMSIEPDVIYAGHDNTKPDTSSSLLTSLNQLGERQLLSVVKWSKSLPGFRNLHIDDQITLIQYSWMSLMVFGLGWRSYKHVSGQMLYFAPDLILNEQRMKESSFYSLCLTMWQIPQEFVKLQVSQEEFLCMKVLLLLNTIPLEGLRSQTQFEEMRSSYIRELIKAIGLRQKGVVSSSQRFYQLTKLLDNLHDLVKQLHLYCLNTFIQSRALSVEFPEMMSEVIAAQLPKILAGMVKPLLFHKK", "assay": "Relative binding affinity against progesterone receptor at 0 degree Celsius determined in a competitive radiometric binding assay (R5020=100%).", "summary_of_the_method": "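Competitive radiometric binding at 0 °C against tritium-labeled R5020 as the standard (RBA = 100). Values are the average of two experiments.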"}, "Rattus norvegicus [13]": {"organism": "Rattus norvegicus", "assay": "Tissue biodistribution into estrogen-primed immature female rat lung at 1 hr time interval", "type": "ADME, organism-based", "conditions": "in vivo", "summary_of_the_method": "as §1"}, "Rattus norvegicus [14]": {"organism": "Rattus norvegicus", "assay": "Tissue biodistribution into estrogen-primed immature female rat brain at 1 hr blocked time interval", "type": "ADME, organism-based", "conditions": "in vivo", "summary_of_the_method": "as §1"}, "Rattus norvegicus [15]": {"organism": "Rattus norvegicus", "assay": "Tissue biodistribution into estrogen-primed immature female rat brain at 1 hr low time interval", "type": "ADME, organism-based", "conditions": "in vivo", "summary_of_the_method": "as §1"}, "Rattus norvegicus [16]": {"organism": "Rattus norvegicus", "assay": "Tissue biodistribution into estrogen-primed immature female rat lung at 3 hr time interval", "type": "ADME, organism-based", "conditions": "in vivo", "summary_of_the_method": "as §1"}, "Rattus norvegicus [17]": {"organism": "Rattus norvegicus", "assay": "Tissue biodistribution into estrogen-primed immature female rat ovaries at 3 hr time interval", "type": "ADME, organism-based, Female gonad", "conditions": "in vivo", "summary_of_the_method": "as §1"}, "Rattus norvegicus [18]": {"organism": "Rattus norvegicus", "assay": "Tissue biodistribution into estrogen-primed immature female rat lung at 1 hr blocked time interval", "type": "ADME, organism-based", "conditions": "in vivo", "summary_of_the_method": "as §1"}, "[19]": {"assay": "Partition coefficient (logP)", "type": "physicochemical", "conditions": "octanol/water; read-out: logP", "summary_of_the_method": "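log P(o/w) (octanol/water) estimated by a reversed-phase HPLC method.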"}, "Rattus norvegicus [20]": {"organism": "Rattus norvegicus", "assay": "Tissue biodistribution into estrogen-primed immature female rat fat at 1 hr blocked time interval", "type": "ADME, organism-based, Adipose tissue", "conditions": "in vivo", "summary_of_the_method": "as §1"}, "Rattus norvegicus [21]": {"organism": "Rattus norvegicus", "assay": "Tissue biodistribution into estrogen-primed immature female rat bone at 1 hr blocked time interval", "type": "ADME, organism-based, Bone element", "conditions": "in vivo", "summary_of_the_method": "as §1"}, "Rattus norvegicus [22]": {"organism": "Rattus norvegicus", "assay": "Tissue biodistribution into estrogen-primed immature female rat bone at 1 hr time interval", "type": "ADME, organism-based, Bone element", "conditions": "in vivo", "summary_of_the_method": "as §1"}, "Rattus norvegicus [23]": {"organism": "Rattus norvegicus", "assay": "Tissue biodistribution into estrogen-primed immature female rat liver at 1 hr time interval", "type": "ADME, organism-based", "conditions": "in vivo", "summary_of_the_method": "as §1"}, "Rattus norvegicus [24]": {"organism": "Rattus norvegicus", "assay": "Tissue biodistribution into estrogen-primed immature female rat uterus at 1 hr low time interval", "type": "ADME, organism-based", "conditions": "in vivo", "summary_of_the_method": "as §1"}, "Rattus norvegicus [25]": {"organism": "Rattus norvegicus", "assay": "Tissue biodistribution into estrogen-primed immature female rat muscle at 3 hr time interval", "type": "ADME, organism-based", "conditions": "in vivo", "summary_of_the_method": "as §1"}, "Rattus norvegicus [26]": {"organism": "Rattus norvegicus", "assay": "Tissue biodistribution into estrogen-primed immature female rat uterus/blood at 1 hr time interval", "type": "ADME, organism-based", "conditions": "in vivo", "summary_of_the_method": "as §1"}},
  "data": [
    {"smiles": "CC1(c2ccco2)O[C@@H]2CC3C4CCC5=CC(=O)CC[C@@H]5C4CC[C@]3(C)[C@]2(C(=O)CF)O1", "note": "(stereo partly specified)", "values": [
      {"measurement": "uterus/blood ratio", "setting": "Rattus norvegicus [1]", "value": 2.47},
      {"measurement": "Injected dose/g", "setting": "Rattus norvegicus [2]", "value": 12.09, "unit": "%"},
      {"measurement": "Injected dose/g", "setting": "Rattus norvegicus [3]", "value": 0.14, "unit": "%"},
      {"measurement": "Injected dose/g", "setting": "Rattus norvegicus [4]", "value": 2.86, "unit": "%"},
      {"measurement": "Injected dose/g", "setting": "Rattus norvegicus [5]", "value": 10, "unit": "%"},
      {"measurement": "Injected dose/g", "setting": "Rattus norvegicus [6]", "value": 0.97, "unit": "%"},
      {"measurement": "Injected dose/g", "setting": "Rattus norvegicus [7]", "value": 0.35, "unit": "%"},
      {"measurement": "ratio", "setting": "Rattus norvegicus [8]", "value": 53.1},
      {"measurement": "Injected dose/g", "setting": "Rattus norvegicus [9]", "value": 1.58, "unit": "%"},
      {"measurement": "Injected dose/g", "setting": "Rattus norvegicus [10]", "value": 0.54, "unit": "%"},
      {"measurement": "Injected dose/g", "setting": "Rattus norvegicus [11]", "value": 0.6, "unit": "%"},
      {"measurement": "RBA", "setting": "[12]", "value": 173},
      {"measurement": "Injected dose/g", "setting": "Rattus norvegicus [13]", "value": 1.92, "unit": "%"},
      {"measurement": "Injected dose/g", "setting": "Rattus norvegicus [14]", "value": 0.49, "unit": "%"},
      {"measurement": "Injected dose/g", "setting": "Rattus norvegicus [15]", "value": 0.34, "unit": "%"},
      {"measurement": "Injected dose/g", "setting": "Rattus norvegicus [16]", "value": 0.27, "unit": "%"},
      {"measurement": "Injected dose/g", "setting": "Rattus norvegicus [17]", "value": 2.66, "unit": "%"},
      {"measurement": "Injected dose/g", "setting": "Rattus norvegicus [18]", "value": 1.16, "unit": "%"},
      {"measurement": "logP", "setting": "[19]", "value": 4.13},
      {"measurement": "Injected dose/g", "setting": "Rattus norvegicus [20]", "value": 3.48, "unit": "%"},
      {"measurement": "Injected dose/g", "setting": "Rattus norvegicus [21]", "value": 1.29, "unit": "%"},
      {"measurement": "Injected dose/g", "setting": "Rattus norvegicus [22]", "value": 1.15, "unit": "%"},
      {"measurement": "Injected dose/g", "setting": "Rattus norvegicus [23]", "value": 1.26, "unit": "%"},
      {"measurement": "Injected dose/g", "setting": "Rattus norvegicus [24]", "value": 3.46, "unit": "%"},
      {"measurement": "Injected dose/g", "setting": "Rattus norvegicus [25]", "value": 0.2, "unit": "%"},
      {"measurement": "Uterus to blood concentration ratio", "setting": "Rattus norvegicus [26]", "value": 20.09, "unit": "%"}
    ]}
  ]
}
